Measured values as given in ChEMBL document CHEMBL2429786, “New serotonin 5-HT1A receptor agonists endowed with antinociceptive activity in vivo” (J Med Chem, 2013).
Active and inactive are the calls of the source. The rule behind the calls is not given here.

Columns and labels:
[1] = target: 5-hydroxytryptamine receptor 7 (Rattus norvegicus, UniProt P32305); assay: Displacement of [3H]-5-CT from 5-HT7 receptor in Sprague-Dawley rat hypothalamus after 120 mins
[2] = Intrinsic clearance in human liver microsomes at 1 to 5 uM by HPLC-MS analysis; assay type: ADME, Microsome; details: read-out: CLH
Procedure, shortened: (§1)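 Incubation mixtures pre-equilibrated at 37 °C with NADPH and MgCl2, then rat or human liver microsomes added to start the reaction. Aliquots were withdrawn and quenched at several time points, and percent parent remaining was measured by HPLC-MS and plotted against time. t1/2 was taken from the slope of peak area over time and used to calculate CLint.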

[3] = target: T1, 5-hydroxytryptamine receptor 3A (Rattus norvegicus, UniProt P35563); assay: Displacement of [3H]LY 278584 from 5-HT3 receptor in Sprague-Dawley rat cerebral cortex after 30 mins; assay type: tissue-based
T1 sequence (P35563 whole entry): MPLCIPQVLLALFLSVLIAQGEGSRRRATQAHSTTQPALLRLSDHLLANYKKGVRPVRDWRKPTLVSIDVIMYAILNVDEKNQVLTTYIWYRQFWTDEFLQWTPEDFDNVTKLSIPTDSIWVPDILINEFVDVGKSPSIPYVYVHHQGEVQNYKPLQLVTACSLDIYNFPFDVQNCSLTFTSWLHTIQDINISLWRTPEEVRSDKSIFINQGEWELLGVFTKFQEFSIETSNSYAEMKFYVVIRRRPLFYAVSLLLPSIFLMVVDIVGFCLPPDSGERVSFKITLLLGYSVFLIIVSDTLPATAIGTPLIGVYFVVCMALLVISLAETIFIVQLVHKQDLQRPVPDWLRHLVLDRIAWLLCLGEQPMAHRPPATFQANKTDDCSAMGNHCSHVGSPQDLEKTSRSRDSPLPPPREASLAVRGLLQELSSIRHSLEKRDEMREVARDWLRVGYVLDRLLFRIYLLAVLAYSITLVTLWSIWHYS

[4] = target: T2, Muscarinic acetylcholine receptor M2 (Homo sapiens) (UniProt P08172); assay: Displacement of [3H]AF-DX 384 from muscarinic M2 receptor (unknown origin) at 1 uM after 60 mins
T2 sequence (whole entry): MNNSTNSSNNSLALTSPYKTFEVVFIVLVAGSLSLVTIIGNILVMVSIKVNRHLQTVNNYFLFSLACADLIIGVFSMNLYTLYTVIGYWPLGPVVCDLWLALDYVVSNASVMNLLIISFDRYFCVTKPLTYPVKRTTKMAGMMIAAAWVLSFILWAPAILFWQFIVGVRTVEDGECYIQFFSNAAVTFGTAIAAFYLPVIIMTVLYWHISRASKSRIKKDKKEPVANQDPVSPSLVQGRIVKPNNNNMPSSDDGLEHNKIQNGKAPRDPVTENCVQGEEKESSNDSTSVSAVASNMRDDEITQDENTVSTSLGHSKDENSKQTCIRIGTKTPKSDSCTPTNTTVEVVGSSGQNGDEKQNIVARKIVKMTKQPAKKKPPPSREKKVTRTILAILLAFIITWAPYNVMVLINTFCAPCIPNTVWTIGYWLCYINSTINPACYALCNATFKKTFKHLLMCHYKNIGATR

Mus musculus [5] = assay: Antinociceptive activity in CD-1 mouse assessed as reduction of formalin-induced paw licking activity at 3 mg/kg, ip administered 15 mins prior to formalin-challenge measured after 15 to 30 mins; assay type: functional, organism-based; parameters: dose 3 mg/kg
Mus musculus [6] = assay: Toxicity in CD-1 mouse at 3 mg/kg, ip and 30 mg/kg, po; assay type: organism-based; details: in vivo
[7] = Half life in human liver microsomes at 1 to 5 uM by HPLC-MS analysis; assay type: ADME, Microsome; procedure, shortened: as §1
Mus musculus [8] = assay: Antinociceptive activity in CD-1 mouse assessed as reduction of formalin-induced paw licking activity at 3 mg/kg, ip administered 15 mins prior to formalin-challenge measured after 5 mins in presence of 5-HT1A receptor antagonist WAY-100635; assay type: functional, organism-based; parameters: dose 3 mg/kg
Mus musculus [9] = assay: Antinociceptive activity in CD-1 mouse assessed as reduction of formalin-induced paw licking activity at 3 mg/kg, ip administered 15 mins prior to formalin-challenge measured after 5 mins; assay type: functional, organism-based; parameters: dose 3 mg/kg
[10] = target: 5-hydroxytryptamine receptor 2A (Rattus norvegicus, UniProt P14842); assay: Displacement of [3H]ketanserin from 5-HT2A receptor in Sprague-Dawley rat frontal cortex after 15 mins; assay type: tissue-based
[11] = target: Adrenergic receptor alpha-2 (Homo sapiens) (UniProt P08913+P18825+P18089); assay: Displacement of [3H]RX 821002 from alpha2-adrenergic receptor (unknown origin) at 1 uM after 60 mins
[12] = target: Cannabinoid receptor 2 (Homo sapiens) (UniProt P34972); assay: Displacement of [3H]WIN55212-2 from CB2 receptor (unknown origin) at 1 uM after 120 mins
Mus musculus [13] = assay: Antinociceptive activity in CD-1 mouse assessed as reduction of formalin-induced paw licking activity at 30 mg/kg, po administered 30 mins prior to formalin-challenge measured after 5 mins; assay type: functional, organism-based; parameters: dose 30 mg/kg
[14] = target: T3, 5-hydroxytryptamine receptor 1A (Homo sapiens, UniProt P08908); assay: Agonist activity at human 5-HT1A receptor expressed in human HeLa cells assessed as inhibition of forskolin-stimulated cAMP formation after 10 mins by RIA; assay type: functional, cell-based
T3 sequence (P08908 whole entry): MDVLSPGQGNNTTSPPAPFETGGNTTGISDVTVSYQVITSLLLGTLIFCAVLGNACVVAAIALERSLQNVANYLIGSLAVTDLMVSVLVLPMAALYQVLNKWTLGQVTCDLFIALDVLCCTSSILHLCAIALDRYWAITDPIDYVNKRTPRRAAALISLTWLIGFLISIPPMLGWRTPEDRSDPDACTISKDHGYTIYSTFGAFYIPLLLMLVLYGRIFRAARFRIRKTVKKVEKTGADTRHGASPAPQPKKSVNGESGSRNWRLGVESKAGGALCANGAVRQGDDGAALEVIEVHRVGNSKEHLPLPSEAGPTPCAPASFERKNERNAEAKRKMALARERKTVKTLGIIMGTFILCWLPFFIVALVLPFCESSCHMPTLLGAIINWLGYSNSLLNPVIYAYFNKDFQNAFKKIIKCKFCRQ

[15] = Intrinsic clearance in Sprague-Dawley rat liver microsomes at 1 to 5 uM by HPLC-MS analysis; assay type: ADME, Microsome; details: read-out: CLH; procedure, shortened: as §1
[16] = target: Cannabinoid receptor 1 (Homo sapiens) (UniProt P21554); assay: Displacement of [3H]CP 55940 from CB1 receptor (unknown origin) at 1 uM after 120 mins
Sequence of Cannabinoid receptor 1 (Homo sapiens) (P21554 whole entry): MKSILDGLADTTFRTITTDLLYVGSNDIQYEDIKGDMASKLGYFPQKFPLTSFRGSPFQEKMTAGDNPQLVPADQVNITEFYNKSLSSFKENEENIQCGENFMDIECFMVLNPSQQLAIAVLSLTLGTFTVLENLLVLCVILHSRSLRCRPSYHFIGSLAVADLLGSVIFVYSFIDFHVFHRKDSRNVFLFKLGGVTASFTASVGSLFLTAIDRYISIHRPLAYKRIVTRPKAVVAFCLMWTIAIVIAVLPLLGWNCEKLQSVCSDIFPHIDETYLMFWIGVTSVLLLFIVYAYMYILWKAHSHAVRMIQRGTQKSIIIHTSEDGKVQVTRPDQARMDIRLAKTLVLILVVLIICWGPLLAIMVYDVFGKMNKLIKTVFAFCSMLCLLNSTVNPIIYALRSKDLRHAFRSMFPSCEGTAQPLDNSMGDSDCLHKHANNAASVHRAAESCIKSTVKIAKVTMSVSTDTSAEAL

Sequence of 5-hydroxytryptamine receptor 2A (P14842 whole entry): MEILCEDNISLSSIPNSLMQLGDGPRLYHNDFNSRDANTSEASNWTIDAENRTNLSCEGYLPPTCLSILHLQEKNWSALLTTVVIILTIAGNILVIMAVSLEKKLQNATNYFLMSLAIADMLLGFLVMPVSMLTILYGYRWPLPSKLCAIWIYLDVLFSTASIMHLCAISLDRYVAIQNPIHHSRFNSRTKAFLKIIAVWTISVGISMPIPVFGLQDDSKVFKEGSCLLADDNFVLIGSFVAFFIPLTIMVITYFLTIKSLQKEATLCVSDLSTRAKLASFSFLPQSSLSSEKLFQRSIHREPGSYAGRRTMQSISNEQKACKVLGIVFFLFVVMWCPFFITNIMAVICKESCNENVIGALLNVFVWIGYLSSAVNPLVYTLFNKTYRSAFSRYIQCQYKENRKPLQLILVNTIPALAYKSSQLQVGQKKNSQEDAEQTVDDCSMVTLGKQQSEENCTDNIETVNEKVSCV
Sequence of 5-hydroxytryptamine receptor 7 (P32305 whole entry): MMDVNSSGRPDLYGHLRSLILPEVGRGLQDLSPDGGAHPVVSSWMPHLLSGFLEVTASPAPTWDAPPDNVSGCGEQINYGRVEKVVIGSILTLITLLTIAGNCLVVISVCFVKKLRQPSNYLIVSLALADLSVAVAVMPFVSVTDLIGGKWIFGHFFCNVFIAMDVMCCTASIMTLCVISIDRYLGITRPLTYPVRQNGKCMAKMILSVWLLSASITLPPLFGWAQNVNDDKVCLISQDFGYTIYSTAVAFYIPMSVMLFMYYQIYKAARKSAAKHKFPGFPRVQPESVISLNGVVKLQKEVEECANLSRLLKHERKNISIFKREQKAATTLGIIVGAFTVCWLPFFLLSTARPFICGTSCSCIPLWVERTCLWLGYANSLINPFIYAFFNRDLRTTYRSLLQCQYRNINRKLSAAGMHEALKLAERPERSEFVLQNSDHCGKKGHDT
Sequence of Cannabinoid receptor 2 (Homo sapiens) (P34972 whole entry): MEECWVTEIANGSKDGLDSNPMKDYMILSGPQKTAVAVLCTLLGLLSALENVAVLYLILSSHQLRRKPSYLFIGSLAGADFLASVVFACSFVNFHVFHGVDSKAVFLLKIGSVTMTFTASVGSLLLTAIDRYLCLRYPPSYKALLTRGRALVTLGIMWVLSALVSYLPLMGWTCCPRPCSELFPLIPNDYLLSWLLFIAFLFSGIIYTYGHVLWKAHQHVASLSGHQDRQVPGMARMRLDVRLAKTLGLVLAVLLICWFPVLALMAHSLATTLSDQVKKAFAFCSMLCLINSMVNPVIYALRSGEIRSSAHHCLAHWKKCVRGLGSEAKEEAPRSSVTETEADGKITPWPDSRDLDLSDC

## CCOc1ccccc1OCCNCCCCN1C(=O)C2CCCN2C1=O.Cl (stereo unspecified)
[1]
  Ki: 16.9 nM
[2]
  CLint scaled at up to 5 µM: 3.5 mL/min/kg
[3]
  Ki: > 1000 nM
[4]
  inhibition: inactive
Mus musculus [5]
  Activity: Active
Mus musculus [6]
  Activity: Non-toxic
[7]
  half-life at up to 5 µM: 2.98 h
Mus musculus [8]
  Activity: inactive
Mus musculus [9]
  Activity: Active
[10]
  Ki: > 1000 nM
[11]
  inhibition: inactive
[12]
  inhibition: inactive
Mus musculus [13]
  Activity: Active
[14]
  EC50: 19 nM
[15]
  CLint scaled at up to 5 µM: 107 mL/min/kg
[16]
  inhibition: inactive
